These results are taken from ChEMBL document CHEMBL3352378, “Novel carbazole inhibits phospho-STAT3 through induction of protein-tyrosine phosphatase PTPN6” (J Med Chem, 2014).

The source made the active and inactive calls. The calls are words filed in the database; no cut-off is given here.

The target in experiment [1] is Signal transducer and activator of transcription 3 (Homo sapiens) (UniProt P40763). The experiment can be described thus: Inhibition of STAT3 in human Hs578T cells assessed as reduction of IL-6 induced STAT3 phosphorylation at Y705 incubated for 2 hrs prior to IL-6 challenge measured after 30 mins by Western blotting analysis. Particulars: Hs-578T. The experiment is classed as cell-based. The gist of the method:
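Cells pretreated with compound for 2 h, then stimulated with IL-6 at 5 ng/mL for 30 min. Lysates immunoblotted for phospho-STAT3 (Y705), with β-actin as loading control.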
On the technique in general: In western blotting, separated proteins are transferred to a membrane and probed.

Experiment [2] has the same target. Put plainly: Inhibition of STAT3 in human SUM149PT cells assessed as reduction of cyclin D1 mRNA expression at 0.3 to 1 uM after 24 hrs by RT-PCR analysis. The experiment is classed as cell-based. In short, it runs like this:
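HS578T and SUM149PT cells treated for 24 h with increasing concentrations. Transcripts measured by RT-PCR, normalized to GAPDH as loading control.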

For experiment [3], the system named is Hs-578T. Put plainly: Induction of PTPN6 protein expression in human Hs578T cells transfected with PTPN6-siRNA after 24 hrs by Western blotting analysis. The experiment is classed as functional, cell-based. The gist of the method: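 HS578T cells transfected with 100 nM control or PTPN6 siRNA using Lipofectamine 2000 in serum-free medium. Medium with 20% FBS added after 4 h, and cells kept 3 days. Then treated with DMSO or compound for 24 h. PTPN6 and phospho-STAT3 immunoblotted and quantified by ImageJ densitometry.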

The test system of experiment [4] is Hs-578T. The experiment can be described thus: Induction of PTPN6 mRNA expression in human Hs578T cells after 24 hrs by RT-PCR analysis. The experiment is classed as functional, cell-based. The gist of the method:
(§1)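 HS578T and SUM149PT cells given increasing concentrations for 24 h. PTPN6 mRNA measured by RT-PCR, with GAPDH as loading control.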

The next experiment deals with A-431. The experiment can be described thus: Cytotoxicity against human A431 cells after 72 hrs by MTT assay. The experiment is classed as functional. Particulars: A-431, 72 h. In short, it runs like this:
(§2)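 Cells exposed to increasing concentrations for about 72 h, and viability read by MTT. EC50 fitted with CompuSyn. Two independent experiments, each in triplicate, mean ± SEM. Compound stocks 10 mM in DMSO.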

The target in experiment [5] is Signal transducer and activator of transcription 3 (Homo sapiens) (UniProt P40763). The experiment can be described thus: Inhibition of STAT3 in human Hs578T cells assessed as reduction of IL-6 induced transactivation incubated for 1 hr prior to IL-6 challenge measured after 2 hrs by luciferase reporter gene assay. Particulars: Hs-578T. The experiment is classed as cell-based. In short, it runs like this: (§3)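 Cells transfected with the APRE-Luc STAT3-responsive reporter. Pretreated 1 h with increasing concentrations, then given 5 ng/mL IL-6: 2 h for HS578T, 16 h for MCF7. Luciferase read afterwards; relative activity as mean ± SD of triplicates.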
Signal transducer and activator of transcription 3 (Homo sapiens), sequence (P40763 whole entry): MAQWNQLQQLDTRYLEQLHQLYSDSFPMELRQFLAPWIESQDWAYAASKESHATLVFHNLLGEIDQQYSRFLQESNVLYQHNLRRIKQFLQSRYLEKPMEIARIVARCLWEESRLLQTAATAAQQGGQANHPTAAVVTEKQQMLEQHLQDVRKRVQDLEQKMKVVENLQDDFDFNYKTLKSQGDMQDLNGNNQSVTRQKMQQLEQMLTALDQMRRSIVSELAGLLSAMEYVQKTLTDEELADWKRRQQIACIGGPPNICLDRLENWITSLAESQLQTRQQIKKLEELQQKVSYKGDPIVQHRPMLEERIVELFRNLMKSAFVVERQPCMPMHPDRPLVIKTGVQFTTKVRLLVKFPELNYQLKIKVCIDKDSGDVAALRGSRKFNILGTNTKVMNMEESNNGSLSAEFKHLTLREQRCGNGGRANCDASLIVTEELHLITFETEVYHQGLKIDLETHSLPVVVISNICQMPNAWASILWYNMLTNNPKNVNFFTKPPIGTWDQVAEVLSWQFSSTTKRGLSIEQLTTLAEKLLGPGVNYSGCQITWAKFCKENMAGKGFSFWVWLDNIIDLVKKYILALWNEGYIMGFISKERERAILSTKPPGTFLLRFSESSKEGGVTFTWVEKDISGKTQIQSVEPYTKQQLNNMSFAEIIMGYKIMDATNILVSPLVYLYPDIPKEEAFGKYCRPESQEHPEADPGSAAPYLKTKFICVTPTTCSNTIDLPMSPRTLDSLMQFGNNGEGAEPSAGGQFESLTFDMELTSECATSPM
A general note: Reporter assays use an easily measured gene product as a stand-in for the process of interest.

The test system of experiment [6] is SUM149PT. Put plainly: Cytotoxicity against human SUM149PT cells after 72 hrs by MTT assay. The experiment is classed as functional, cell-based. The gist of the method:
as §2
A general note: Tetrazolium assays rely on reduction of a dye to a coloured formazan, in cell work by metabolically active cells.

Experiment [7] concerns SUM149PT. The experiment can be described thus: Induction of PTPN6 mRNA expression in human SUM149PT cells after 24 hrs by RT-PCR analysis. The experiment is classed as functional, cell-based. The gist of the method:
as §1

The target of experiment [8] is Signal transducer and activator of transcription 3 (Homo sapiens) (UniProt P40763). Put plainly: Inhibition of STAT3 in human Hs578T cells assessed as reduction of cyclin D1 level at 0.3 to 3 uM after 24 hrs by Western blotting analysis. The experiment is classed as cell-based. As to conditions: Hs-578T. The gist of the method:
(§4)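 HS578T and SUM149PT cells given increasing concentrations for 24 h. Lysates immunoblotted with the indicated antibodies, β-actin as loading control.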

The target is the same in experiment [9]. Put plainly: Inhibition of STAT3 in human MCF7 cells assessed as reduction of IL-6 induced transactivation incubated for 1 hr prior to IL-6 challenge measured after 16 hrs by luciferase reporter gene assay. The experiment is classed as cell-based. In short, it runs like this:
as §3

Experiment [10] has the same target. The experiment can be described thus: Inhibition of STAT3C-mediated transcription in human Hs578T cells at 1 uM after 24 hrs by luciferase reporter gene assay. The experiment is classed as cell-based. Particulars: Hs-578T. In short, it runs like this:
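HS578T cells co-transfected with a constitutively active STAT3 (STAT3C) expression vector and the APRE-Luc reporter. Treated at 1 μM for 24 h, with JAK2 inhibitor AZD1480 for comparison. Luciferase measured; mean ± SD of triplicates.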

A further experiment relates to MDA-MB-436. The experiment can be described thus: Cytotoxicity against human MDA-MB-436 cells after 72 hrs by MTT assay. The experiment is classed as functional, cell-based. In short, it runs like this:
as §2

Experiment [11] concerns the target Tyrosine-protein phosphatase non-receptor type 6 (Homo sapiens) (UniProt P29350). The experiment can be described thus: Induction of PTPN6 in human Hs578T cells assessed as inhibition of STAT3 phosphorylation at 3 uM after 16 hrs by Western blotting analysis in presence of pervanadate. The experiment is classed as cell-based. As to conditions: Hs-578T. The gist of the method:
(§5)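 HS578T and SUM149PT cells treated for 16 h without or with increasing pervanadate as a phosphatase inhibitor; JAK1/2 inhibitor CP690550 run in parallel. Lysates immunoblotted for phospho-STAT3 (Y705), with β-actin as loading control.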

The test system of the next experiment is MDA-MB-468. The experiment can be described thus: Cytotoxicity against human MDA-MB-468 cells after 72 hrs by MTT assay. The experiment is classed as functional, cell-based. In short, it runs like this:
as §2

In another experiment the test system is MDA-MB-453. The experiment can be described thus: Cytotoxicity against human MDA-MB-453 cells after 72 hrs by MTT assay. The experiment is classed as functional, cell-based. The gist of the method:
as §2

For experiment [12], the target named is Signal transducer and activator of transcription 3 (Homo sapiens) (UniProt P40763). Put plainly: Inhibition of STAT3 in human SUM149PT cells assessed as reduction of IL-6 induced STAT3 phosphorylation at Y705 incubated for 2 hrs prior to IL-6 challenge measured after 30 mins by Western blotting analysis. The experiment is classed as cell-based.
For experiment [13], the target named is Tyrosine-protein phosphatase non-receptor type 6 (Homo sapiens) (UniProt P29350). Put plainly: Induction of PTPN6 in human SUM149PT cells assessed as inhibition of STAT3 phosphorylation at 3 uM after 16 hrs by Western blotting analysis in presence of pervanadate. The experiment is classed as cell-based. The gist of the method: as §5
Tyrosine-protein phosphatase non-receptor type 6 (Homo sapiens), sequence (P29350 whole entry): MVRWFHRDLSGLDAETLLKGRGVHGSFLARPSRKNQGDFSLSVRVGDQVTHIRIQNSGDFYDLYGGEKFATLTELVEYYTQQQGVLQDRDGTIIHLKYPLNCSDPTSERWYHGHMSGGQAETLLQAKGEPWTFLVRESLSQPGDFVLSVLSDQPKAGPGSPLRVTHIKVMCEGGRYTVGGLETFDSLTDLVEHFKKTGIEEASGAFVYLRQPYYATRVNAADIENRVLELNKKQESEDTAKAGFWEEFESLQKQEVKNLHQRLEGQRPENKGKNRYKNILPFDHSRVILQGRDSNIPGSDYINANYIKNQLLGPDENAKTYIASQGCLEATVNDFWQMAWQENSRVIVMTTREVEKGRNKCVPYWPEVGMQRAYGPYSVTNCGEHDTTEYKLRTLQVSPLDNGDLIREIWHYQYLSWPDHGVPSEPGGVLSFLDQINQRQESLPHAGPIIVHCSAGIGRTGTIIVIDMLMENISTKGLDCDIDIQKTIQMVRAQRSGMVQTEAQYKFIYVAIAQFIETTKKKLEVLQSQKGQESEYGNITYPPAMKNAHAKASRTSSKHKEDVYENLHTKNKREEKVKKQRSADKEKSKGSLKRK
The target in experiment [14] is Signal transducer and activator of transcription 3 (Homo sapiens) (UniProt P40763). The experiment can be described thus: Inhibition of STAT3 in human SUM149PT cells assessed as reduction of cyclin D1 level at 0.3 to 3 uM after 24 hrs by Western blotting analysis. The experiment is classed as cell-based. The gist of the method: as §4
For experiment [15] the target is unchanged. Put plainly: Inhibition of STAT3 in human Hs578T cells assessed as reduction of STAT3 phosphorylation at Y705 after 24 hrs by Western blotting analysis. The experiment is classed as cell-based. As to conditions: Hs-578T. In short, it runs like this: as §4
For the next experiment, the system named is A549. The experiment can be described thus: Antitumor activity against human A549 cells xenografted in athymic Balb/c nude mouse at 10 mg/kg, ip administered every other day for 27 days measured on day 9. The experiment is classed as functional. As to conditions: route intraperitoneal, read-out: TGI. In short, it runs like this:
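Male and female athymic nude mice (18–22 g) implanted subcutaneously in the right auxiliary region with 3×10^6 A549 cells. Mice were randomized into groups of five 3 days after implantation, and dosing started at about 50 mm³ tumor. Working solution 1 mg/mL in 10% Cremophore/3% PEG400/87% PBS; ip every other day, vehicle control. Caliper volume L×w×w/2, mean ± SEM, n = 5.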

The test system of a further experiment is SUM1315MO2. Put plainly: Cytotoxicity against human SUM1315MO2 cells after 72 hrs by MTT assay. The experiment is classed as functional, cell-based. In short, it runs like this:
as §2

As for `Cc1c(OS(=O)(=O)c2cccc3c(N(C)C)cccc23)ccc2c1[nH]c1cc(O)ccc12`, the inhibition result in experiment [1], in experiment [5], in experiment [12] and in experiment [15] was “Dose-dependent effect” each time. The inhibition entry in experiment [2], in [8], in experiment [9], in experiment [10] and in experiment [14] was “Active” throughout. Further, the outcome in the experiment on Hs-578T [3] was inactive. The Activity result in the experiment with Hs-578T [4] and with SUM149PT [7] was “Dose-dependent effect” throughout. Further, it took 160 nM to inhibit growth in the experiment on A-431 by half (GI50). Moreover, the outcome in the experiment with SUM149PT [6], in the experiment with MDA-MB-436, with MDA-MB-468, in the experiment with MDA-MB-453 and in the experiment with SUM1315MO2 was Active. Further, the inhibition entry in experiment [11] and in experiment [13] was “inactive” in each case. Besides, the inhibition in vivo at 10 mg/kg with A549 stood at 73.8%.
